Tests used:
[1] = target: T1, Sodium-dependent dopamine transporter (Homo sapiens, UniProt Q01959); assay: Displacement of [3H]WIN-35428 from human recombinant DAT expressed in BacMam virus-transduced cells by scintillation proximity assay; type: cell-based
[2] = target: T2, Sodium-dependent serotonin transporter (Homo sapiens, UniProt P31645); assay: Displacement of [3H]citalopram from human recombinant SERT expressed in BacMam virus-transduced cells by scintillation proximity assay; type: cell-based
Summary of the method: (§1)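 BacMam-transduced membranes in SPA format. SERT: 1 mg/mL beads, 6 μg/mL membranes, 3 nM [3H]citalopram. NET: 2 mg/mL beads, 40 μg/mL membranes, 10 nM [3H]nisoxetine. Incubated overnight at room temperature; pKi from pIC50 by Cheng-Prusoff.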

[3] = target: T2, Sodium-dependent serotonin transporter; assay: Inhibition of [3H]serotonin reuptake at human SERT expressed in LLCPK cells by scintillation proximity assay; type: cell-based
Summary of the method: (§2)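 Uptake-SPA on stably transfected LLCPK cells in HEPES buffer, pH 7.4. SERT: 25000 cells/well, 1.5 mg/mL beads, 35 nM [3H]serotonin. NET: 50000 cells/well, 1.5 mg/mL beads, 45 nM [3H]noradrenalin. DAT: 75000 cells/well, 2 mg/mL beads, 75 nM [3H]dopamine. Concentrations are those of the substrate addition. 1 h at room temperature; 4-parameter fit.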

[4] = target: T3, Sodium-dependent noradrenaline transporter (Homo sapiens, UniProt P23975); assay: Inhibition of [3H]noradrenalin reuptake at human NET expressed in LLCPK cells by scintillation proximity assay; type: cell-based; summary of the method: as §2
[5] = target: T1, Sodium-dependent dopamine transporter; assay: Inhibition of [3H]dopamine reuptake at human DAT expressed in LLCPK cells by scintillation proximity assay; type: cell-based; summary of the method: as §2
[6] = target: T3, Sodium-dependent noradrenaline transporter; assay: Displacement of [3H]nisoxetine from human recombinant NET expressed in BacMam virus-transduced cells by scintillation proximity assay; type: cell-based; summary of the method: as §1
[7] = target: Cytochrome P450 2C19 (Homo sapiens, UniProt P33261); assay: Inhibition of human CYP2C19 by fluorescence assay; type: ADME
Summary of the method: (§3)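 Recombinant human P450 bactosomes (0.1 mg/mL) in 50 mM phosphate, pH 7.4. Test compound at 0.1-10 μM, preincubated 10 min at 37 °C with fluorogenic substrate: ethoxyresorufin 0.5 μM (1A2), FCA 50 μM (2C9), BMC 10 μM (2C19), MMC 10 μM (2D6).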

[8] = (§4) Intrinsic clearance in human liver microsomes assessed per gram of protein at 0.5 uM after 30 mins by HPLC-MS/MS analysis; type: ADME, Microsome; conditions: liver microsomes
Summary of the method: (§5)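 Compound at 0.5 μM with rat or human liver microsomes (0.5 mg protein/mL), 50 mM phosphate, pH 7.4, 37 °C, started with NADPH. Sampled at 0-30 min, acetonitrile quench, HPLC-MS/MS. CLi from first-order elimination constant, scaled assuming 52.5 mg microsomal protein/g.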

[9] = (§6) Intrinsic clearance in rat liver microsomes assessed per gram of protein at 0.5 uM after 30 mins by HPLC-MS/MS analysis; type: ADME, Microsome; conditions: liver microsomes; summary of the method: as §5
[10] = target: Cytochrome P450 2C9 (Homo sapiens, UniProt P11712); assay: Inhibition of human CYP2C9 by fluorescence assay; type: ADME; summary of the method: as §3
[11] = target: T4, Cytochrome P450 1A2 (Homo sapiens, UniProt P05177); assay: Inhibition of human CYP1A2 by fluorescence assay; type: ADME; summary of the method: as §3
T4 sequence (P05177 whole entry): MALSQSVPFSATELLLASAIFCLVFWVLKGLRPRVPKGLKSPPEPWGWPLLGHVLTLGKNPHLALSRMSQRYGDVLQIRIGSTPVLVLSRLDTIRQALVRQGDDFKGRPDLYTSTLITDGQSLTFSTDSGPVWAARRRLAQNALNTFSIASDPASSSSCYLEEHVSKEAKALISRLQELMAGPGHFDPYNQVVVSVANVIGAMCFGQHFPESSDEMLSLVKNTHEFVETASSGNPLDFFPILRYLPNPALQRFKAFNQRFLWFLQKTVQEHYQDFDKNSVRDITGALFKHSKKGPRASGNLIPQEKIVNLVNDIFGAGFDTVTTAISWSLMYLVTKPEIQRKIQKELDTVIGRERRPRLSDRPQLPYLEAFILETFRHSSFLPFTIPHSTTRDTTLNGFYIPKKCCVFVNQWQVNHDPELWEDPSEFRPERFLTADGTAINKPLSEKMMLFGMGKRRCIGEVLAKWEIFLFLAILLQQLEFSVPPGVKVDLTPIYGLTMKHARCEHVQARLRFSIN

[12] = target: Cytochrome P450 3A4 (Homo sapiens, UniProt P08684); assay: Inhibition of human CYP3A4 by fluorescence assay
[13] = target: Cytochrome P450 2D6 (Homo sapiens, UniProt P10635); assay: Inhibition of human […] by fluorescence assay; type: ADME; summary of the method: as §3
[14] = species: Homo sapiens; assay: Selectivity for human recombinant NET over human recombinant DAT
[15] = species: Homo sapiens; assay: Selectivity for human recombinant SERT over human recombinant DAT
[16] = Ratio of drug level in brain to blood in rat; type: ADME, tissue-based; conditions: read-out: BBR
[17] = Volume of distribution in rat; type: ADME, organism-based; conditions: in vivo
[18] = Fraction unbound in rat brain; type: ADME, tissue-based; conditions: brain
[19] = Blood clearance in rat; type: ADME, organism-based
[20] = Bioavailability in rat; type: ADME, organism-based; conditions: in vivo
[21] = Half life in rat; type: ADME, organism-based; conditions: in vivo
[22] = test system: Liver microsomes; assay: as §4; type: ADME, Microsome; conditions: microsomes, 0.5 h, 0.5 µM; summary of the method: as §5
[23] = test system: Liver microsomes; assay: as §6; type: ADME, Microsome; conditions: microsomes, 0.5 h, 0.5 µM; summary of the method: as §5

Sequence of Cytochrome P450 2C19 (P33261 whole entry): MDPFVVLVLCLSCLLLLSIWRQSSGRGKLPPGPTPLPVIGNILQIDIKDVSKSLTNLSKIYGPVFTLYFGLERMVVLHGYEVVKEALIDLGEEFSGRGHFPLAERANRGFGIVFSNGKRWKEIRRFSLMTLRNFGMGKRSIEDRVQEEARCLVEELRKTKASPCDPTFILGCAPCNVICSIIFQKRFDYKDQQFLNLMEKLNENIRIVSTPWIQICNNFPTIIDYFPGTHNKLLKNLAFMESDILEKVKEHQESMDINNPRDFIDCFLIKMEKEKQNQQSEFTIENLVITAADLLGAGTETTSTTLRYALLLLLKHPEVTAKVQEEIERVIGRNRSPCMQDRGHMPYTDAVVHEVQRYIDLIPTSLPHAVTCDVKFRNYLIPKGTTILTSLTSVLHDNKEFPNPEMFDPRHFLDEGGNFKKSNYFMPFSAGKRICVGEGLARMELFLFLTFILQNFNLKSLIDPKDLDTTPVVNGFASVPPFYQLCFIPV
T3 sequence (P23975 whole entry): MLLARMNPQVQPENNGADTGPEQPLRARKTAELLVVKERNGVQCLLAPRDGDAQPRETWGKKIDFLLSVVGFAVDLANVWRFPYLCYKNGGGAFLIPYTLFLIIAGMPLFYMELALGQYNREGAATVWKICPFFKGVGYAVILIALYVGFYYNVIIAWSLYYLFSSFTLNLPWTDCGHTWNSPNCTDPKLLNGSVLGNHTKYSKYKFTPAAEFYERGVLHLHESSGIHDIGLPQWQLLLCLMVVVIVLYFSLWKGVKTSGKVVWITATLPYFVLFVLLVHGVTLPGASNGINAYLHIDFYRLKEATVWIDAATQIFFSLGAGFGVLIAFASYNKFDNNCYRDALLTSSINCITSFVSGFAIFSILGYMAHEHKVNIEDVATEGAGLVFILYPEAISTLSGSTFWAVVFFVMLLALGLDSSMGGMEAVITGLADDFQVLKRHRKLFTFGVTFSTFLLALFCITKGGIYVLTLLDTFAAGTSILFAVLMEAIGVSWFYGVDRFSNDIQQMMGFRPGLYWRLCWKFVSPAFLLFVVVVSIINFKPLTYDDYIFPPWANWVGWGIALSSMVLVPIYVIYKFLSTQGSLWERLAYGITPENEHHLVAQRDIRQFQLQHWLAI
Sequence of Cytochrome P450 3A4 (P08684 whole entry): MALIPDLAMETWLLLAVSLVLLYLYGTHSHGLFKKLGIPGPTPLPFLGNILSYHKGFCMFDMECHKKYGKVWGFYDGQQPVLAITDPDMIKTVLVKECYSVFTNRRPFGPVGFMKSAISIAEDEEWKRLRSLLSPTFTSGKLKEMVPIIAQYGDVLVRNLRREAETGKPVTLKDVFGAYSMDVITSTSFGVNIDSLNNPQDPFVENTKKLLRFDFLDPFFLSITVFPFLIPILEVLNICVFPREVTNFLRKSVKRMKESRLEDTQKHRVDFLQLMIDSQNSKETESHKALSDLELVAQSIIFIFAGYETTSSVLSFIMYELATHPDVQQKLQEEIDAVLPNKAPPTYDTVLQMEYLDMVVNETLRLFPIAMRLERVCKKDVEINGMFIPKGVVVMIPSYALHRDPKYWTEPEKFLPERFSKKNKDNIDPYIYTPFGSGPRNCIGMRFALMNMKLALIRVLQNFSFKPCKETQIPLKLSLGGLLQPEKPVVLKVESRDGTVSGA
T2 sequence (P31645 whole entry): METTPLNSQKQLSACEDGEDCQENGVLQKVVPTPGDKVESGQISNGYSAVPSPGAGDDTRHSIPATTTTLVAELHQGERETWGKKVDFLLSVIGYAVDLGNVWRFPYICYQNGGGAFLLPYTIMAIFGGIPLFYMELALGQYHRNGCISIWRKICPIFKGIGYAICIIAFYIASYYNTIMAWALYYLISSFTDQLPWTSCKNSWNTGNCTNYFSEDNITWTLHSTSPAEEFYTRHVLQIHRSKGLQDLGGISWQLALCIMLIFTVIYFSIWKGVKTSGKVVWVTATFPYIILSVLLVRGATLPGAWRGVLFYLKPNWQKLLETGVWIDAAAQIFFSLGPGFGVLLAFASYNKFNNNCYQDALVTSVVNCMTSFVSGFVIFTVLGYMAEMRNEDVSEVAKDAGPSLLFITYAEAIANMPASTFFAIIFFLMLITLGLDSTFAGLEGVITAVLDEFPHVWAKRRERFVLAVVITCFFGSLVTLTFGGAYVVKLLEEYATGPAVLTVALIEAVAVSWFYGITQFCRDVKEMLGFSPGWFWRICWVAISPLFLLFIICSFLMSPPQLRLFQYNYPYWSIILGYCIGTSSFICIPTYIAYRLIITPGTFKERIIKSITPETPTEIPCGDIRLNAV
T1 sequence (Q01959 whole entry): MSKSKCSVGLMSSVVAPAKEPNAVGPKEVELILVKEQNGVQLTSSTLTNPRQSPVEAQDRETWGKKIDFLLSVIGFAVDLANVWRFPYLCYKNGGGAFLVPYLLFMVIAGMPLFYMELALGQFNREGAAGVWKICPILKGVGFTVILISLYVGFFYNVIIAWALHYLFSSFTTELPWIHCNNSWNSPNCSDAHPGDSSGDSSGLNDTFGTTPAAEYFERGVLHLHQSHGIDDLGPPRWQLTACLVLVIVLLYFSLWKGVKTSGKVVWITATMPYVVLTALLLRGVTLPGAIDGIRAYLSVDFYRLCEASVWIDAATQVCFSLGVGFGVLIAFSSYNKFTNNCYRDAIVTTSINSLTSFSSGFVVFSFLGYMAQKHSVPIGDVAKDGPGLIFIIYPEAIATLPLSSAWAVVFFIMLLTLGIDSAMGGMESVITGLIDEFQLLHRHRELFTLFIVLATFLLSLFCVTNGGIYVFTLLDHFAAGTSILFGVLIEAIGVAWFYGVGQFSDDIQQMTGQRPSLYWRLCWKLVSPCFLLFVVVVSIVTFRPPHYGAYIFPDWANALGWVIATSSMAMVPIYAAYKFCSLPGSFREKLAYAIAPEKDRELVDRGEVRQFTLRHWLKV
Sequence of Cytochrome P450 2C9 (P11712 whole entry): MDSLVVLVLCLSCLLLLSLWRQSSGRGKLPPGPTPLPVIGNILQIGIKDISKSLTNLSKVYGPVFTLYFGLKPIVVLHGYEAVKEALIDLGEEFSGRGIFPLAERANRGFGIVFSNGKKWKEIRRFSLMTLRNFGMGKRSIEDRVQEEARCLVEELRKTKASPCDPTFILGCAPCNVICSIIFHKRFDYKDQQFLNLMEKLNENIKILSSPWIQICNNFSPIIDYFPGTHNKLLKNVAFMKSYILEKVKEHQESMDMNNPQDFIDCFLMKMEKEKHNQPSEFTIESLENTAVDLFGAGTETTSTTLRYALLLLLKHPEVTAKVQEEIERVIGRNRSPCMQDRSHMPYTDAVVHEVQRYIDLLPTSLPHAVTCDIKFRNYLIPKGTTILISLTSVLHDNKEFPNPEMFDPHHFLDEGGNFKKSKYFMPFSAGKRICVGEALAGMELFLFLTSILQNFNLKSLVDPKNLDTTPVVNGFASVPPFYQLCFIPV
Sequence of Cytochrome P450 2D6 (P10635 whole entry): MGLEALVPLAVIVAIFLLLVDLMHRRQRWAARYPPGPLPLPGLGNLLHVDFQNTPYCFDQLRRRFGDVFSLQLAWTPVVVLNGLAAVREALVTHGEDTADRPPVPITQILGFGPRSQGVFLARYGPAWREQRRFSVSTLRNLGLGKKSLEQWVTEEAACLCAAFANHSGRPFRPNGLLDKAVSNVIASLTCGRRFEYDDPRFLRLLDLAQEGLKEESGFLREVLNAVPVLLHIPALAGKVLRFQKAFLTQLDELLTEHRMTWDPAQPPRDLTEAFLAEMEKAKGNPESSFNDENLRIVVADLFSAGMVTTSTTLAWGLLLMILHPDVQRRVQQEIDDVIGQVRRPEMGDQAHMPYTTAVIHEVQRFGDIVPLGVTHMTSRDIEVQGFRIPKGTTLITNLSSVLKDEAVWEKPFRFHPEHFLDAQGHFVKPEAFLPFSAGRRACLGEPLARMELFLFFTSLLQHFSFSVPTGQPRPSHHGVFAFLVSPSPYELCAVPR

| SMILES | Ki [1] [nM] | Ki [2] [nM] | Ki [6] [nM] | IC50 [7] [nM] | IC50 [10] [nM] | IC50 [11] [nM] | IC50 [13] [nM] | also measured |
| --- | --- | --- | --- | --- | --- | --- | --- | --- |
| Cc1csc(C[C@H]2[C@@H]3CNC[C@@]32c2ccc(Cl)c(Cl)c2)n1 (relative stereo) | 20 | 0.0794 | 0.126 | – | – | – | – | IC50 [3]: 1 nM; IC50 [4]: 0.251 nM; IC50 [5]: 20 nM |
| COCC[C@H]1[C@]2(C)CNC[C@]12c1ccc(Cl)c(Cl)c1 (relative stereo) | 50.1 | 0.251 | 1 | – | – | – | – | IC50 [3]: 1.58 nM; IC50 [4]: 0.398 nM; IC50 [5]: 15.8 nM |
| COC[C@@H]1[C@H]2CNC[C@]21c1ccc2ccccc2c1 (stereo in doubt) | 25.1 | 0.0794 | 0.631 | > 4000 | > 4000 | 900 | > 4000 | CLint scaled at 0.5 µM [8]: 2.2 mL/min/kg; CLint scaled at 0.5 µM [9]: 3.9 mL/min/kg; IC50 [12]: > 4000 nM |
| COC[C@H]1[C@@H]2CNC[C@@]21c1ccc(Cl)c(Cl)c1 (relative stereo) | – | – | – | – | – | – | – | Selectivity ratio [14]: 70; Selectivity ratio [15]: 70 |
| FC(F)(F)COC[C@@H]1[C@H]2CNC[C@]21c1ccc(Cl)c(Cl)c1 (stereo in doubt) | 25.1 | 0.631 | 1.58 | – | – | – | – | Kp [16]: 18; Vd [17]: 3.2 L/kg; fraction unbound [18]: 0.006; clearance [19]: 42 mL/min/kg; bioavailability [20]: 41%; half-life [21]: 1.4 h |
| CCOC[C@H]1[C@@H]2CNC[C@@]21c1ccc(Cl)c(Cl)c1 (relative stereo) | 25.1 | 0.398 | 1.58 | > 9000 | > 9000 | > 9000 | 4000 | IC50 [12]: > 9000 nM |
| CCOCC[C@]1(c2ccc(Cl)c(Cl)c2)[C@@H]2CNC[C@@H]21 | 15.8 | 0.501 | 7.94 | – | – | – | < 100 | – |
| FC(F)(F)COC[C@]1(c2ccc(Cl)c(Cl)c2)[C@@H]2CNC[C@@H]21 | 25.1 | 1 | 25.1 | – | – | – | 300 | – |
| Clc1ccc([C@@]23CNC[C@@H]2[C@H]3COCC2CC2)cc1Cl (stereo in doubt) | 12.6 | 0.316 | 0.631 | 3000 | > 10000 | > 10000 | 1000 | Kp [16]: 10; Vd [17]: 5.2 L/kg; fraction unbound [18]: 0.001; CL [22]: < 0.5 mL/min/g; CL [23]: 2.6 mL/min/g; clearance [19]: 72 mL/min/kg; bioavailability [20]: 32%; half-life [21]: 1 h; IC50 [12]: > 10000 nM |
| Clc1ccc([C@@]2(COCC3CC3)[C@@H]3CNC[C@@H]32)cc1Cl | 10 | 0.631 | 7.94 | > 10000 | > 10000 | > 10000 | 1000 | – |
| Clc1ccc([C@@]2(COC3CCC3)[C@@H]3CNC[C@@H]32)cc1Cl | 6.31 | 0.398 | 2.51 | > 10000 | > 10000 | > 10000 | > 10000 | IC50 [12]: 3000 nM |
| COCC[C@]1(c2ccc(Cl)c(Cl)c2)[C@@H]2CNC[C@@H]21 | 10 | 0.316 | 7.94 | – | – | – | – | – |
| OC[C@H]1[C@@H]2CNC[C@]12c1ccc(Cl)c(Cl)c1 (racemic) | 457 | 15.5 | 28.8 | – | – | – | – | – |
| CSC[C@@H]1[C@H]2CNC[C@]21c1ccc(Cl)c(Cl)c1 (stereo in doubt) | 63.1 | 25.1 | 316 | – | – | – | – | – |
| CC(C)OC[C@@H]1[C@H]2CNC[C@]21c1ccc(Cl)c(Cl)c1 (stereo in doubt) | 5.01 | 0.126 | 0.251 | > 8000 | > 8000 | > 8000 | > 8000 | CLint scaled at 0.5 µM [8]: 1.4 mL/min/kg; CLint scaled at 0.5 µM [9]: < 0.5 mL/min/kg; IC50 [12]: > 8000 nM |
| COC[C@H]1[C@@H]2CNC[C@@]21c1ccc(Cl)c(Cl)c1 (stereo in doubt) | 110 | 1.51 | 3.16 | – | – | – | – | – |
| Cc1csc(C[C@@H]2[C@H]3CNC[C@]32c2ccc(Cl)c(Cl)c2)n1 (stereo in doubt) | 50.1 | 15.8 | 79.4 | – | – | – | – | – |
